Source: ChEMBL document CHEMBL1142707, “Bisaryloxime ethers as potent inhibitors of transthyretin amyloid fibril formation” (J Med Chem, 2005)

Key:
[1] = biological target: Transthyretin (Homo sapiens) (UniProt P02766); assay: Binding stoichiometry to TTR in human blood plasma determined by antibody capture/HPLC method; assay type: cell-free
In short: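 Human blood plasma spiked to 10.8 µM test compound from a 2.16 mM DMSO stock and incubated 24 h at 37 °C. Plasma was precleared with plain Sepharose for 1 h at 4 °C, then split into three aliquots for anti-TTR antibody-resin capture (20 min, 4 °C) in 10 mM Tris pH 8.0, 140 mM NaCl. Resin washed, eluted with 100 mM triethylamine pH 11.5, eluate analysed by HPLC for compound:TTR stoichiometry.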

[2] = biological target: Transthyretin (Homo sapiens) (UniProt P02766); assay: Percentage compound remaining at the conclusion of the acid-mediated fibril formation assay (72 h), assay conditions compound (7.2 uM), WT-TTR (3.6 uM, pH 4.4, 37C)
In short: (§1)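 Compound at 7.2 µM was incubated in the dark with or without 3.6 µM WT-TTR under acid fibril conditions (pH 4.4, 37 °C, 72 h). Analytical RP-HPLC peak area of the compound at the end was compared with the area at the start. Measurement error stated as 4%.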

[3] = biological target: Transthyretin (Homo sapiens) (UniProt P02766); assay: Percentage of WT-TTR (3.6 uM) amyloid fibril formation at pH 4.4 upon incubation with the compound (7.2 uM)
In short: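 WT-TTR (7.2 µM, 0.4 mg/mL) in 10 mM phosphate pH 7.2, 100 mM KCl, 1 mM EDTA was preincubated 30 min at 37 °C with inhibitor added from a 1.44 mM DMSO stock. An equal volume of 200 mM acetate pH 4.2 brought the sample to pH 4.4 (3.6 µM TTR, 7.2 µM compound final). Left 72 h at 37 °C, vortexed, turbidity read at 350 and 400 or 500 nm. Run in duplicate or triplicate.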

[4] = biological target: Transthyretin (Homo sapiens) (UniProt P02766); assay: Percentage compound remaining at the conclusion of the acid-mediated fibril formation assay (72 h) in absence of TTR, assay conditions, compound (7.2 uM), pH 4.4, 37C; in short: as §1

## Oc1c(Br)cc(/C=N/Oc2ccccc2)cc1Br
[1]
  Binding stoichiometry: 1.02
[2]
  Activity: 76%
[3]
  Formation: 0%
[4]
  Activity: 8%

## O=C(O)c1ccc(/C=N/Oc2cccc(C(=O)O)c2)cc1
[3]
  Formation: 31%

## FC(F)(F)c1ccccc1O/N=C/c1c(Cl)cccc1Cl
[3]
  Formation: 15%

## O=C(O)c1ccccc1O/N=C/c1cc(F)cc(F)c1
[3]
  Formation: 78%

## Oc1c(I)cc(/C=N/Oc2ccccc2C(F)(F)F)cc1I
[1]
  Binding stoichiometry: 1.71
[2]
  Activity: 100%
[3]
  Formation: 1%
[4]
  Activity: 89%

## O=C(O)c1cccc(O/N=C/c2ccccc2C(F)(F)F)c1
[1]
  Binding stoichiometry: 1
[2]
  Activity: 88%
[3]
  Formation: 1%
[4]
  Activity: 20%

## O=C(O)c1cccc(/C=N/Oc2cc(F)cc(F)c2)c1
[1]
  Binding stoichiometry: < 0.5
[3]
  Formation: 6%

## Clc1cccc(Cl)c1/C=N/Oc1ccccc1
[3]
  Formation: 63%

## FC(F)(F)c1ccccc1/C=N/Oc1ccccc1
[3]
  Formation: 65%

## FC(F)(F)c1cccc(O/N=C/c2cc(Cl)cc(Cl)c2)c1
[3]
  Formation: 72%

## Clc1cc(Cl)cc(O/N=C/c2c(Cl)cccc2Cl)c1
[3]
  Formation: 62%

## FC(F)(F)c1cccc(O/N=C/c2ccccc2C(F)(F)F)c1
[3]
  Formation: 83%

## O=C(O)c1ccc(/C=N/Oc2ccccc2C(=O)O)cc1
[3]
  Formation: 87%

## Fc1cc(F)cc(O/N=C/c2ccccc2C(F)(F)F)c1
[3]
  Formation: 71%

## O=C(O)c1cccc(O/N=C/c2cc(Br)c(O)c(Br)c2)c1
[1]
  Binding stoichiometry: < 0.5
[3]
  Formation: 0%

## O=C(O)c1ccccc1/C=N/Oc1ccccc1C(F)(F)F
[3]
  Formation: 75%

## O=C(O)c1ccccc1/C=N/Oc1cccc(C(F)(F)F)c1
[3]
  Formation: 84%

## O=C(O)c1ccc(/C=N/Oc2ccc(C(=O)O)cc2)cc1
[3]
  Formation: 46%

## O=C(O)c1ccc(O/N=C/c2ccccc2)cc1
[3]
  Formation: 32%

## Oc1c(Br)cc(/C=N/Oc2ccccc2C(F)(F)F)cc1Br
[1]
  Binding stoichiometry: 1.86
[2]
  Activity: 98%
[3]
  Formation: 1%
[4]
  Activity: 78%

## FC(F)(F)c1cccc(/C=N/Oc2ccccc2C(F)(F)F)c1
[3]
  Formation: 57%

## FC(F)(F)c1cccc(O/N=C/c2ccccc2)c1
[3]
  Formation: 83%

## O=C(O)c1cccc(/C=N/Oc2cccc(C(F)(F)F)c2)c1
[1]
  Binding stoichiometry: < 0.5
[3]
  Formation: 9%

## Oc1c(I)cc(/C=N/Oc2cc(Cl)cc(Cl)c2)cc1I
[1]
  Binding stoichiometry: 0.55
[3]
  Formation: 4%

## O=C(O)c1cccc(/C=N/Oc2cc(Cl)cc(Cl)c2)c1
[1]
  Binding stoichiometry: 0.56
[3]
  Formation: 3%

## O=C(O)c1ccccc1O/N=C/c1ccccc1
[3]
  Formation: 91%

## Oc1c(I)cc(/C=N/Oc2cc(F)cc(F)c2)cc1I
[1]
  Binding stoichiometry: 1.83
[3]
  Formation: 3%

## O=C(O)c1ccccc1O/N=C/c1c(Cl)cccc1Cl
[3]
  Formation: 59%

## O=C(O)c1ccccc1O/N=C/c1cc(Cl)cc(Cl)c1
[1]
  Binding stoichiometry: < 0.5
[2]
  Activity: 74%
[3]
  Formation: 1%
[4]
  Activity: 4%

## FC(F)(F)c1ccccc1O/N=C/c1cc(Cl)cc(Cl)c1
[3]
  Formation: 33%

## O=C(O)c1ccc(O/N=C/c2cc(I)c(O)c(I)c2)cc1
[1]
  Binding stoichiometry: < 0.5
[2]
  Activity: 83%
[3]
  Formation: 1%
[4]
  Activity: 91%

## O=C(O)c1cccc(O/N=C/c2cc(F)cc(F)c2)c1
[1]
  Binding stoichiometry: < 0.5
[3]
  Formation: 8%

## O=C(O)c1ccc(O/N=C/c2ccccc2C(=O)O)cc1
[3]
  Formation: 97%

## O=C(O)c1cccc(O/N=C/c2cc(Cl)cc(Cl)c2)c1
[1]
  Binding stoichiometry: < 0.5
[3]
  Formation: 0%

## Fc1cc(F)cc(/C=N/Oc2cc(F)cc(F)c2)c1
[3]
  Formation: 94%

## Fc1cc(F)cc(/C=N/Oc2ccccc2C(F)(F)F)c1
[3]
  Formation: 75%

## O=C(O)c1ccccc1O/N=C/c1cc(I)c(O)c(I)c1
[1]
  Binding stoichiometry: < 0.5
[3]
  Formation: 0%

## Fc1cc(F)cc(/C=N/Oc2cc(Cl)cc(Cl)c2)c1
[3]
  Formation: 61%

## FC(F)(F)c1cccc(/C=N/Oc2cccc(C(F)(F)F)c2)c1
[3]
  Formation: 83%

## O=C(O)c1cccc(/C=N/Oc2ccccc2C(=O)O)c1
[3]
  Formation: 87%

## O=C(O)c1ccc(O/N=C/c2c(Cl)cccc2Cl)cc1
[1]
  Binding stoichiometry: 0.81
[2]
  Activity: 81%
[3]
  Formation: 0%
[4]
  Activity: 85%

## Oc1c(I)cc(/C=N/Oc2ccccc2)cc1I
[1]
  Binding stoichiometry: 0.89
[2]
  Activity: 79%
[3]
  Formation: 0%
[4]
  Activity: 24%

## O=C(O)c1cccc(O/N=C/c2cccc(C(F)(F)F)c2)c1
[3]
  Formation: 27%

## Fc1cc(F)cc(O/N=C/c2cccc(C(F)(F)F)c2)c1
[3]
  Formation: 86%

## O=C(O)c1ccccc1/C=N/Oc1cc(Cl)cc(Cl)c1
[3]
  Formation: 30%

## O=C(O)c1cccc(O/N=C/c2ccccc2)c1
[3]
  Formation: 50%

## Oc1c(Br)cc(/C=N/Oc2cc(F)cc(F)c2)cc1Br
[1]
  Binding stoichiometry: 1.42
[3]
  Formation: 3%

## Clc1cc(Cl)cc(/C=N/Oc2ccccc2)c1
[3]
  Formation: 56%

## Fc1cc(F)cc(O/N=C/c2cc(Cl)cc(Cl)c2)c1
[3]
  Formation: 90%

## Fc1cc(F)cc(O/N=C/c2c(Cl)cccc2Cl)c1
[3]
  Formation: 24%

## Clc1cc(Cl)cc(/C=N/Oc2cc(Cl)cc(Cl)c2)c1
[3]
  Formation: 63%

## O=C(O)c1ccc(O/N=C/c2cccc(C(=O)O)c2)cc1
[3]
  Formation: 13%

## FC(F)(F)c1ccccc1/C=N/Oc1cc(Cl)cc(Cl)c1
[3]
  Formation: 32%

## O=C(O)c1ccccc1O/N=C/c1cc(Br)c(O)c(Br)c1
[1]
  Binding stoichiometry: < 0.5
[3]
  Formation: 0%

## FC(F)(F)c1ccc(/C=N/Oc2cccc(C(F)(F)F)c2)cc1
[3]
  Formation: 93%

## O=C(O)c1ccc(/C=N/Oc2cccc(C(F)(F)F)c2)cc1
[3]
  Formation: 12%

## O=C(O)c1ccccc1O/N=C/c1cccc(C(F)(F)F)c1
[3]
  Formation: 74%

## O=C(O)c1cccc(O/N=C/c2c(Cl)cccc2Cl)c1
[1]
  Binding stoichiometry: 0.71
[3]
  Formation: 1%

## Fc1cc(F)cc(/C=N/Oc2cccc(C(F)(F)F)c2)c1
[3]
  Formation: 88%

## FC(F)(F)c1ccc(/C=N/Oc2cc(Cl)cc(Cl)c2)cc1
[3]
  Formation: 68%

## Clc1cc(Cl)cc(O/N=C/c2ccccc2)c1
[3]
  Formation: 39%

## Oc1c(Br)cc(/C=N/Oc2cc(Cl)cc(Cl)c2)cc1Br
[1]
  Binding stoichiometry: 0.69
[3]
  Formation: 3%

## O=C(O)c1cccc(O/N=C/c2ccc(C(F)(F)F)cc2)c1
[3]
  Formation: 83%

## O=C(O)c1ccccc1/C=N/Oc1ccccc1
[3]
  Formation: 91%

## O=C(O)c1ccc(/C=N/Oc2cc(Cl)cc(Cl)c2)cc1
[1]
  Binding stoichiometry: 0.78
[3]
  Formation: 9%

## Fc1cc(F)cc(/C=N/Oc2ccccc2)c1
[3]
  Formation: 95%

## FC(F)(F)c1ccc(/C=N/Oc2ccccc2C(F)(F)F)cc1
[3]
  Formation: 81%

## O=C(O)c1ccc(O/N=C/c2cccc(C(F)(F)F)c2)cc1
[3]
  Formation: 50%

## FC(F)(F)c1cccc(/C=N/Oc2ccccc2)c1
[3]
  Formation: 92%

## FC(F)(F)c1cccc(O/N=C/c2c(Cl)cccc2Cl)c1
[3]
  Formation: 21%

## O=C(O)c1ccc(/C=N/Oc2cc(F)cc(F)c2)cc1
[1]
  Binding stoichiometry: < 0.5
[3]
  Formation: 9%

## O=C(O)c1ccccc1O/N=C/c1ccc(C(F)(F)F)cc1
[3]
  Formation: 90%

## O=C(O)c1ccc(O/N=C/c2ccccc2C(F)(F)F)cc1
[1]
  Binding stoichiometry: 1.31
[2]
  Activity: 84%
[3]
  Formation: 0%
[4]
  Activity: 79%

## O=C(O)c1cccc(/C=N/Oc2ccccc2C(F)(F)F)c1
[1]
  Binding stoichiometry: 1.07
[3]
  Formation: 6%

## Oc1c(I)cc(/C=N/Oc2cccc(C(F)(F)F)c2)cc1I
[1]
  Binding stoichiometry: 1.02
[3]
  Formation: 4%

## O=C(O)c1ccc(O/N=C/c2cc(Br)c(O)c(Br)c2)cc1
[1]
  Binding stoichiometry: < 0.5
[2]
  Activity: 81%
[3]
  Formation: 0%
[4]
  Activity: 88%

## FC(F)(F)c1cccc(/C=N/Oc2cc(Cl)cc(Cl)c2)c1
[3]
  Formation: 55%

## O=C(O)c1cccc(/C=N/Oc2cccc(C(=O)O)c2)c1
[3]
  Formation: 15%

## Fc1cc(F)cc(O/N=C/c2ccccc2)c1
[3]
  Formation: 87%

## FC(F)(F)c1ccccc1O/N=C/c1ccccc1
[3]
  Formation: 56%

## O=C(O)c1cccc(O/N=C/c2ccccc2C(=O)O)c1
[3]
  Formation: 94%

## O=C(O)c1ccc(/C=N/Oc2ccccc2)cc1
[3]
  Formation: 77%

## C(=N\Oc1ccccc1)/c1ccccc1
[3]
  Formation: 96%

## O=C(O)c1ccc(O/N=C/c2cc(Cl)cc(Cl)c2)cc1
[1]
  Binding stoichiometry: 0.53
[3]
  Formation: 9%

## FC(F)(F)c1ccc(/C=N/Oc2ccccc2)cc1
[3]
  Formation: 98%

## O=C(O)c1ccccc1O/N=C/c1ccccc1C(F)(F)F
[3]
  Formation: 34%

## O=C(O)c1cccc(/C=N/Oc2ccccc2)c1
[3]
  Formation: 79%

## O=C(O)c1ccccc1/C=N/Oc1cc(F)cc(F)c1
[3]
  Formation: 84%

## O=C(O)c1cccc(O/N=C/c2cc(I)c(O)c(I)c2)c1
[1]
  Binding stoichiometry: < 0.5
[2]
  Activity: 77%
[3]
  Formation: 0%
[4]
  Activity: 81%

## Oc1c(Br)cc(/C=N/Oc2cccc(C(F)(F)F)c2)cc1Br
[1]
  Binding stoichiometry: 1.17
[3]
  Formation: 4%

## O=C(O)c1ccc(O/N=C/c2cc(F)cc(F)c2)cc1
[3]
  Formation: 18%

## FC(F)(F)c1ccccc1/C=N/Oc1ccccc1C(F)(F)F
[3]
  Formation: 83%

## O=C(O)c1ccc(O/N=C/c2ccc(C(F)(F)F)cc2)cc1
[3]
  Formation: 94%

## Fc1cc(F)cc(O/N=C/c2ccc(C(F)(F)F)cc2)c1
[3]
  Formation: 77%
